In ChEMBL document CHEMBL4513216, “Probing the Open Global Health Chemical Diversity Library for Multistage-Active Starting Points for Next-Generation Antimalarials” (ACS Infect Dis, 2020) one finds cytotoxicity data, which are given here for 72 compounds.

A short description of the data set: Toxicity liver stage against HepG2, at 10uM. The format is cell-based. Details: test concentration 10 uM, cell line HepG2-A16-CD81EGFP. The note with it: human, HepG2-A16-CD81EGFP cells; read-out: INHIBITION
The method, boiled down:
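Uninfected HepG2-A16-CD81EGFP cells, 3 × 10^3 per well, 1536-well, plated on prespotted compound at 10 μM final, parasite-free screening media added to match infected plates; puromycin 10 μM positive, DMSO 0.5% negative; run in parallel with 48 h PbLuc assay at 37 °C, 5% CO2; viability by CellTiter-Glo luminescence, normalized to controls.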
Turning to `CN(C)[C@H]1CCCCN(C(=O)c2cccc(-c3cccc(F)c3)c2)C1`, the cytotoxicity at 10 µM is -6.3%.
In the case of `CCc1nc(C)cn1C(=O)Nc1ccc(F)cc1`, the cytotoxicity at 10 µM is 11.1%.
Regarding `CCn1cnnc1CNC(=O)NCC(C(C)C)N1CCOCC1` (configuration not stated), the cytotoxicity at 10 µM is 13.5%.
To `Cc1cc(C)n(C2CCCN(C(=O)c3ccc(NC4CC4)nc3)C2)n1` (configuration not stated) belongs 5.25%.
For the compound `Cc1ccc(C(C(=O)N2CC(c3ccccn3)C2)N(C)C)cc1` (configuration not stated), the cytotoxicity at 10 µM was -9.82%.
As for `CC(C)(C)c1cc(=O)[nH]c(-c2ccccc2CN2CCC[C@@H](O)C2)n1`, the cytotoxicity at 10 µM was -43.3%.
On to `CC(C)(C)c1ccc(C(=O)NCCCNC(=O)c2cnccn2)cc1`, for which the cytotoxicity at 10 µM stood at 6.58%.
To `NC(=O)N1CCC2(CCN(C(=O)c3cccnc3)CC2)C1` belongs -83%; to `COc1cc(CN(C)C(=O)NCCNC(=O)C2CC2)ccc1SC`, -3.73%.
As for `Cc1noc(C)c1CS(=O)(=O)CC(=O)NCCc1ccccc1`, the cytotoxicity at 10 µM was -5.83%.
To `Cc1cc(C(=O)N2CCc3c(ncnc3N3CCOCC3)C2)[nH]n1` belongs -5.92%; to `c1cncc(CN(Cc2ccsc2)Cc2ccc(C3CCCCO3)o2)c1` (configuration not stated), 14.8%.
In the case of `Cc1ccc(C(=O)N2CCSCC2)cc1NC(C)C` it was -3.42%; in that of `Cn1cnnc1S(=O)(=O)C1CCN(S(=O)(=O)C2CC2)CC1`, -9.99%.
To `Cc1ccc(C(C)(O)CNC(=O)c2sccc2OC(F)F)o1` (configuration not stated) belongs -1.34%; to `COCC1CN(CCOc2ccc(Cl)cc2)Cc2c1cnn2C` (configuration not stated), -102%; to `CSCC(=O)N1C[C@H](c2ccc(C)o2)[C@@H](N)C1`, 6.6%.
For the compound `Cc1nc(C2CCCN(C(=O)C(C)(C)n3cc(Cl)cn3)C2)no1` (configuration not stated), the cytotoxicity at 10 µM is -2.09%.
In the case of `CCN1CC2(CC1=O)CN(C(C)=O)CCN(S(=O)(=O)CC)C2` (configuration not stated) it was -2.02%.
Take `CCN1CCC(NC(=O)CN2CC(n3nc(C)cc3C)C2)CC1`: the cytotoxicity at 10 µM was -4.44%.
With `OCCN1CCC(CNCc2ccccc2OC(F)(F)F)CC1`, the cytotoxicity at 10 µM was -13.7%.
In the case of `Cc1cc(=O)n(CC(=O)NCC2CCCO2)c(-c2cccc(Cl)c2)n1` (configuration not stated) it was -11%; in that of `CN(Cc1ccncc1)CC1CCCN(CCc2ccc(Cl)cc2)C1` (configuration not stated), 1.06%.
To `CNCc1nc(-c2ccc3c(c2)OCO3)c[nH]1` belongs 3.44%; to `O=C1NC[C@@]2(C(=O)O)CN(Cc3cccc(Oc4ccccc4)c3)C[C@@H]12`, -5.65%.
For the compound `Cc1cnn(CC(C)NCc2cccc(C#N)c2)c1` (configuration not stated), the cytotoxicity at 10 µM was -2.62%.
In the case of `Cc1noc(C(C)C)c1C(=O)NCCCN1CCCC1` it was -13.5%; in that of `Cc1csc(CCNc2ccc(C#N)cn2)n1`, 0.738%.
Regarding `Cc1ccc(C(=O)N2CC(Oc3ccccc3C)C2)s1`, the cytotoxicity at 10 µM amounted to 17.1%.
In the case of `COc1ccc(N(Cc2ccco2)C(=O)C2CCCO2)cc1F` (configuration not stated) it was -3.51%.
In the case of `COCCOCCSc1nnc(Cc2ccccc2F)o1` it was 14.5%; in that of `Cc1noc(C)c1CN1CCCC2(CCN(CC3CCCC3)C2)C1` (configuration not stated), -4.1%.
As to `O=S(=O)(C1CC1)N1C[C@H]2CCC[C@@]2(COc2ccccn2)C1`, the cytotoxicity at 10 µM was -3.47%.
In the case of `CCn1c(NCC2CCCO2)nc2c(C)nn(C)c2c1=O` (configuration not stated), the cytotoxicity at 10 µM was -3.09%.
In the case of `CN(Cc1cc[nH]n1)C(=O)c1cn(Cc2c(F)cccc2F)nn1` it was 7.29%; in that of `CSC(C)(C)CNC(=O)NC1CCC1`, -7.32%.
To `Cn1cc(CN2CC[C@@H]3[C@@H]2CCN3C(=O)c2cccc(F)c2)cn1` belongs -66.4%; to `COc1ccc(-c2noc(CN3CC(n4cccn4)C3)n2)c(OC)c1`, -11.2%; to `NC(=O)CCOc1ccc(NC(=O)c2ccccc2OC(F)F)cc1`, 9.62%.
In the case of `CCc1nc(CN2CCCC(N(C)Cc3cnc(C)cn3)C2)no1` (configuration not stated) it was -5.66%; in that of `CC(C)N(CCO)C(=O)C1CCC(=O)N(CCc2ccc(Cl)cc2)C1` (configuration not stated), -8.27%; in that of `O=C(NCc1cccs1)c1nc2c(o1)CN(c1ncccn1)C2`, -0.664%.
As to `CCn1nccc1CN(C)C(=O)Cn1nc(C)cc1C`, the cytotoxicity at 10 µM is 6.18%.
Regarding `Cc1cccc2[nH]c(C3CCCN3Cc3ccc(CO)o3)nc12` (configuration not stated), the cytotoxicity at 10 µM was 10.3%.
To `N[C@@H]1CCN(Cc2ccc(-c3nc(-c4cccnc4)cc(=O)[nH]3)cc2)C1` belongs 9.48%.
Regarding `CC(=O)Nc1cccc(OCCNC(=O)N(C)Cc2ccccc2)c1`, the cytotoxicity at 10 µM is -13.2%.
As for `CC(=O)N1CCO[C@@H]2CN(C(=O)c3ccc4ncccc4c3)CC[C@@H]2C1`, the cytotoxicity at 10 µM is 8.22%.
Regarding `Cn1cc2ncn(CCNc3cccnc3)c(=O)c2n1`, the cytotoxicity at 10 µM amounted to 2.52%.
Take `O=C(NCCCc1ccc(O)cc1)C1(O)Cc2ccccc2C1`: the cytotoxicity at 10 µM was 1.6%.
To `CCOCCN1CCN(CCCS(C)(=O)=O)CC1C` (configuration not stated) belongs -4.14%.
As to `CSc1ccc(C(=O)C2CCCN(C(=O)CCn3cncn3)C2)cc1` (configuration not stated), the cytotoxicity at 10 µM is -12.2%.
In the case of `c1ccc2oc(CN3CCCC3Cn3cncn3)nc2c1` (configuration not stated) it was -17.2%.
To `CCCN(CCC)C(=O)CN(C)Cc1cnc(C)s1` belongs 20.9%; to `CCn1cc(NC(=O)N2CCN(C(=O)Oc3ccccc3)CC2)cn1`, 1.1%; to `Cn1cc(-c2noc(C3(C)CCOCC3)n2)cn1`, -5.65%.
In the case of `Cc1ccc(CN2Cc3c(cnn3C)C(COCC3CC3)C2)s1` (configuration not stated) it was 3.91%; in that of `Cc1nc(Cn2c(=O)cnc3ccccc32)n(C)n1`, -0.825%; in that of `NC(=O)c1cc2c(nc1-c1ccoc1)CCC2`, 0.562%.
On to `COCCN(Cc1ccccn1)C(=O)CC1OCCc2ccsc21` (configuration not stated), for which the cytotoxicity at 10 µM was -39%.
In the case of `Cc1ccc(C(=O)NC2CCN(C(=O)Nc3ccccn3)CC2)o1` it was 4.86%; in that of `COCC1CC2(CCN(c3cccc(C)n3)CC2)CN1c1ncccn1` (configuration not stated), -108%.
Regarding `CC(C)(NCc1cccc(O)c1)c1ccc2c(c1)OCO2`, the cytotoxicity at 10 µM amounted to 5.12%.
To `COCCN(C)C1COC2(CCN(Cc3ccccn3)CC2)C1` (configuration not stated) belongs -73.4%.
To `NC(=O)c1cncc(N2CCN(Cc3cccc4nsnc34)CC2)n1` belongs 8.15%; to `CCNC(=O)[C@@H]1CCCN1[C@@H](C(=O)NC)c1ccccc1`, 7.77%; to `Cn1ccnc1CN1CCN(Cc2ccccc2C#N)CC1`, -3.83%.
In the case of `c1ccc(COC[C@H]2CC[C@H]3[C@H](CCN3Cc3ccccn3)O2)nc1` it was -84.7%; in that of `CCC(O)CN1CCN(C(=O)c2sccc2C2CC2)CC1` (configuration not stated), -14.6%.
As to `O=C(CS(=O)(=O)Cc1cc(Cl)c2c(c1)OCO2)N1CCCCCC1`, the cytotoxicity at 10 µM is -2.8%.
To `Cc1nnc(NC(=O)NCc2cc(F)cc(F)c2)s1` belongs -6.07%; to `Cc1noc(CNC(=O)C(C)(C)NC(=O)OC(C)(C)C)n1`, 13.9%.
To `COc1cccc(C2CCCN2C(=O)c2cc3c(nc2OC)CCC3)c1` (configuration not stated) belongs -10.2%.
